Source: ChEMBL document CHEMBL2434937, “Monoamine oxidase inhibitory activity of 3,5-biaryl-4,5-dihydro-1H-pyrazole-1-carboxylate derivatives” (Eur J Med Chem, 2013)

Key:
[1] = target: T1, Amine oxidase [flavin-containing] A (Homo sapiens, UniProt P21397); assay: Reversible inhibition of human recombinant MAO-A expressed in baculovirus infected […] insect cells at 300 nM after 1 hr by centrifugation-ultrafiltration method
T1 sequence (P21397 whole entry): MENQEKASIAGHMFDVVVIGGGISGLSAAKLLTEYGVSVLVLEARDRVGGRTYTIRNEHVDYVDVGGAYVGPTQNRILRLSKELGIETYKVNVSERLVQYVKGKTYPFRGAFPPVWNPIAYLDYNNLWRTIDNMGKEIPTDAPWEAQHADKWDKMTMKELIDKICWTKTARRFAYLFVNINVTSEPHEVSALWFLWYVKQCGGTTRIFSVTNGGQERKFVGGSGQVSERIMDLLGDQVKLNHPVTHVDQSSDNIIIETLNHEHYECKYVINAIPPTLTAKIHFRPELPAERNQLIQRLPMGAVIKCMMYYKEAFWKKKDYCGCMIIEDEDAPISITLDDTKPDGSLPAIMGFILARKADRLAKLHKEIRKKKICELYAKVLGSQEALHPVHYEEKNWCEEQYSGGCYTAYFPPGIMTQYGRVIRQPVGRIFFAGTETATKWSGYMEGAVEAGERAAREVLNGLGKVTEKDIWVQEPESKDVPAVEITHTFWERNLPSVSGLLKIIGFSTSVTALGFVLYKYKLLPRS
Method in brief: (§1)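 Recombinant hMAO-A (baculovirus-infected BTI insect cells) preincubated with a single inhibitor concentration in 0.05 M sodium phosphate, pH 7.4, 1 h at 37°C. One aliquot kept at 4°C unwashed. Remainder ultrafiltered (30 kDa membrane, 9000x g, 20 min, 4°C), resuspended and spun twice more. Activity by Amplex Red/HRP H2O2 fluorescence. Percent inhibition vs vehicle controls, with and without washing.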

[2] = target: T1, Amine oxidase [flavin-containing] A; assay: Reversible inhibition of human recombinant MAO-A expressed in baculovirus infected […] insect cells at 300 nM incubated for 1 hr followed by compound washout by centrifugation-ultrafiltration method; method in brief: as §1

O=C(NCCN1CCOCC1)c1ccc(Cl)cc1 [MOCLOBEMIDE]
inhibition at 0.3 µM [1]: 89%
inhibition at 0.3 µM [2]: 9.56%
